Laboratory results reported in ChEMBL document CHEMBL3232875, “Prenylated benzoylphloroglucinols and xanthones from the leaves of Garcinia oblongifolia with antienteroviral activity” (J Nat Prod, 2014).

Key:
[1] = Selectivity index, ratio of CC50 for African green monkey Vero cells to IC50 for Enterovirus 71 BrCr; type: functional
Summary of the method: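 SI computed as CC50 (Vero, 4-day MTT) divided by IC50 (EV71 BrCr CPE inhibition, 100 × TCID50, 4-day MTT) for each compound.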

[2] = Antiviral activity against Enterovirus 71 BrCr infected in African green monkey Vero cells assessed as inhibition of virus-induced cytopathic effect after 4 days by MTT assay; type: functional, cell-based, Human enterovirus 71 (strain BRCR)
Summary of the method: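 EV71 strain BrCr grown in Vero cells kept in DMEM with 2% FBS; titer by TCID50 end-point dilution. Vero cells inoculated with 100 × TCID50 virus plus serially diluted compounds (DMSO stocks); ribavirin positive control. After four days, morphology checked by light microscopy and viability by MTT to give CPE inhibition rate; IC50 by Forecast function. Mean ± SD, three independent assays, quadruplicate per concentration.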

[3] = Cytotoxicity against African green monkey Vero cells after 4 days by MTT assay; type: cell-based; settings: chlorocebus sabaeus
Summary of the method: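 Vero cells treated or untreated with serially diluted compounds (100 mM DMSO stocks) for four days, viability read by MTT; CC50 calculated by Forecast function. Mean ± SD of three independent assays, each concentration in quadruplicate.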

[4] = Enterovirus A, Vero, 96 h, read-out: IC50

CC(=O)C[C@H]1[C@@H]2C[C@]3(CC=C(C)C)C(=O)[C@@]1(C(=O)c1ccccc1)C(=O)[C@@](CC=C(C)C)(C3=O)C2(C)C
Ratio CC50/IC50 [1]: 1.5
IC50 [2, 4]: 31.1 µM
CC50 at 96 h [3]: 47 µM

CC(=O)C[C@@H]1[C@@H]2C[C@]3(CC=C(C)C)C(=O)[C@@]1(C(=O)c1ccc(O)c(O)c1)C(=O)[C@@](CC=C(C)C)(C3=O)C2(C)C
IC50 ([2]; vero): Not Active

CC(C)=CCC/C(C)=C/C[C@@H]1C[C@@]2(CC=C(C)C)C(=O)[C@H](C(=O)C(C(=O)c3ccccc3)=C2O)C1(C)C
IC50 ([2]; vero): Not Active

CC(C)=CCC/C(C)=C/C[C@@H]1C[C@@]2(CC=C(C)C)C(=O)C(OC(=O)c3ccccc3)=C(O)[C@H](C2=O)C1(C)C
Ratio CC50/IC50 [1]: 2.4
IC50 [2, 4]: 16.1 µM
CC50 at 96 h [3]: 37.8 µM

C=C(C)C(=O)CC/C(C)=C/C[C@@H]1C[C@@]2(CC=C(C)C)C(=O)[C@H](C(=O)C(C(=O)c3ccccc3)=C2O)C1(C)C
IC50 ([2]; vero): Not Active

C=C(CCC=C(C)C)C(=O)C[C@H]1C[C@@]2(CC=C(C)C)C(=O)[C@H](C(=O)C(C(=O)c3ccccc3)=C2O)C1(C)C
IC50 ([2]; vero): Not Active

CC(C)=CC[C@@]12C[C@@H](C)C(C)(C)[C@@H](C(=O)C(C(=O)c3ccccc3)=C1O)C2=O
IC50 ([2]; vero): Not Active

C=C(C)[C@@H](O)CC/C(C)=C/C[C@@H]1C[C@@]2(CC=C(C)C)C(=O)[C@H](C(=O)C(C(=O)c3ccccc3)=C2O)C1(C)C
IC50 ([2]; vero): Not Active

CC(C)=CCC/C(C)=C/C[C@H]1C[C@@]23C[C@@H](C(C)(C)O)OC2=C(C(=O)c2ccccc2)C(=O)[C@H](C3=O)C1(C)C
IC50 ([2]; vero): Not Active

CC(C)=CCC/C(C)=C/C[C@H]1C[C@@]23C[C@H](O)C(C)(C)OC2=C(C(=O)c2ccccc2)C(=O)[C@H](C3=O)C1(C)C
IC50 ([2]; vero): Not Active

C=C(C)[C@H](O)CC/C(C)=C/C[C@H]1C[C@@]2(CC=C(C)C)C(=O)[C@](CC=C(C)C)(C(=O)C(C(=O)c3ccc(O)c(O)c3)=C2O)C1(C)C
IC50 ([2]; vero): Not Active

CC(C)=CCC/C(C)=C/C[C@H]1C[C@@]2(CC=C(C)C)C(=O)[C@](CC=C(C)C)(C(=O)C(C(=O)c3cccc(O)c3)=C2O)C1(C)C
IC50 ([2]; vero): Not Active

COc1cc(O)c2c(=O)c3c(O)cc(O)c(OC)c3oc2c1
IC50 ([2]; vero): Not Active

COc1cc(O)c2c(=O)c3cc(CC=C(C)C)c(O)c(O)c3oc2c1C/C=C(\C)CCC=C(C)C
IC50 ([2]; vero): Not Active

COc1c(CC=C(C)C)c(O)c2c(=O)c3ccc(O)c(O)c3oc2c1CC=C(C)C [DULXANTHONE B]
IC50 ([2]; vero): Not Active

CC(C)=CCC/C(C)=C/C[C@@H]1C[C@]2(CC=C(C)C)C(=O)[C@@](CC=C(C)C)(C(=O)C(C(=O)c3ccc(O)c(O)c3)=C2O)[C@@]1(C)CCC=C(C)C [OBLONGIFOLIN C]
IC50 ([2]; vero): Not Active

NC(=O)c1ncn([C@@H]2O[C@H](CO)[C@@H](O)[C@H]2O)n1 [RIBAVIRIN]
Ratio CC50/IC50 [1]: >4
IC50 [2, 4]: 253 µM
CC50 at 96 h [3]: > 1000 µM
